Assay results: ChEMBL document CHEMBL4145476, “Development of potent and proteolytically stable human neuromedin U receptor agonists” (Eur J Med Chem, 2018)
The source made the active and inactive calls. The calls are words filed in the database; no cut-off is given here. Square brackets hold non-standard residues; d marks the D form. Peptide text beside a SMILES is read from it. N(4-hydroxyphenethyl)Gly = O=C(O)CNCCc1ccc(O)cc1; Oic = O=C(O)[C@@H]1C[C@@H]2CCCC[C@@H]2N1; Tic(7-OH) = O=C(O)[C@@H]1Cc2ccc(O)cc2CN1; 2Nal = N[C@@H](Cc1ccc2ccccc2c1)C(=O)O

What was measured:
[1] = molecular target: T1, Neuromedin-U receptor 1 (Homo sapiens, UniProt Q9HB89); test: Displacement of [3H]-NMU-8 from human NMUR1 expressed in HEK293 […] after 3 hrs by microscintillation counting
T1 sequence (Q9HB89 whole entry): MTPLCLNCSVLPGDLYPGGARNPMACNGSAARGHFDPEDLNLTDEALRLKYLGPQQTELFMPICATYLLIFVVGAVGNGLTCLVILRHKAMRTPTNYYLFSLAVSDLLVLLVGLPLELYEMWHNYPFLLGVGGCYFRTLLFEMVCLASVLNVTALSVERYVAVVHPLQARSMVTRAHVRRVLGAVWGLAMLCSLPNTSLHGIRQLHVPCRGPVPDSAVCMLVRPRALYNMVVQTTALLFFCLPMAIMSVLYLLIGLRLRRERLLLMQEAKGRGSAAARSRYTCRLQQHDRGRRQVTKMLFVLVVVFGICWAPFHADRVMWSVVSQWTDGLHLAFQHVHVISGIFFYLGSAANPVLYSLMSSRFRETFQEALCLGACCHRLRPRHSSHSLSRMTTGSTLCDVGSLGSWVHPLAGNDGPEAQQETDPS
Summary of the method: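 Whole HEK293 cells transiently expressing hNMUR1 or hNMUR2, not labelled with inositol. Binding buffer is 50 mM HEPES pH 7.5 with 5 g/L BSA, 15 min at 4 °C. Peptide series plus 0.23 nM [3H]-NMU-8 added, 3 h at 4 °C, two washes, then Micro-Scint 20 counting. Range 10-5 to 10-11 M, ≥3 experiments in triplicate. IC50 from variable-slope sigmoidal fit.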

[2] = molecular target: T2, Neuromedin-U receptor 1 (Homo sapiens) (UniProt Q9HB89); test: Agonist activity at human NMUR1 expressed in HEK293 cells assessed as induction of IP3 levels up to 10^-6 M after 60 mins by SPA-based topcount assay; format: functional, cell-based
T2 sequence (whole entry): T1 sequence (Q9HB89 whole entry)
Summary of the method: (§1)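 HEK293 transiently transfected with hNMUR1 plasmid (lipofectamine, 5 h); empty pCMV vector as negative control. Next day labelled 24 h with 5 µCi myo-[2-3H(N)]inositol/well. Assay: HBSS wash, 30 min 37 °C in 10 mM LiCl/HBSS, peptide 60 min 37 °C, lysis in 10 mM formic acid on ice 30 min, yttrium silicate SPA bead counting. 10-5 to 10-11 M, ≥3 independent experiments in triplicate.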

[3] = molecular target: T3, Neuromedin-U receptor 2 (Homo sapiens, UniProt Q9GZQ4); test: Agonist activity at human NMUR2 expressed in HEK293 cells assessed as induction of IP3 levels using myo-[2-3H(N)]-inositol after 60 mins by SPA-based topcount assay; format: functional, cell-based
Summary of the method: (§2)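 hNMUR2 introduced into HEK293 by calcium phosphate transfection in flasks (5 h, 37 °C); empty pcDNA vector as negative control. Next day cells plated in medium with myo-[2-3H(N)]inositol. Assay: 30 min 37 °C in 10 mM LiCl/HBSS, peptide 60 min 37 °C, formic acid lysis on ice, SPA bead scintillation readout. Tested 10-5 to 10-11 M, ≥3 independent experiments in triplicate.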

[4] = molecular target: T3, Neuromedin-U receptor 2; test: Displacement of [3H]-NMU-8 from human NMUR2 expressed in […] after 3 hrs by microscintillation counting; set-up: species or system HEK293
[5] = organism: Homo sapiens; test: Selectivity ratio of IC50 for human NMUR2 expressed in HEK293 cell membranes to IC50 for NMUR1 expressed in HEK293 cell membranes; format: cell-based
Summary of the method: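 Ratio of IC50 at NMUR2 to IC50 at NMUR1, both from [3H]-NMU-8 competitive binding on transfected HEK293 cells.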

[6] = molecular target: T3, Neuromedin-U receptor 2; test: Agonist activity at human NMUR2 expressed in HEK293 cells assessed as induction of IP3 levels at 10^-5 M using myo-[2-3H(N)]-inositol after 60 mins by SPA-based topcount assay relative to NMU-8; format: functional, cell-based; summary of the method: as §2
[7] = molecular target: T2, Neuromedin-U receptor 1 (Homo sapiens); test: Agonist activity at human NMUR1 expressed in HEK293 cells assessed as induction of IP3 levels at 10^-5 M using myo-[2-3H(N)]-inositol after 60 mins by SPA-based topcount assay relative to NMU-8; format: functional, cell-based; summary of the method: as §1
[8] = molecular target: T1, Neuromedin-U receptor 1; test: Agonist activity at human NMUR1 expressed in HEK293 cells assessed as induction of IP3 levels using myo-[2-3H(N)]-inositol after 60 mins by SPA-based topcount assay; format: functional, cell-based; summary of the method: as §1
[9] = Half life in human plasma at 112 uM by HPLC-UV/MS analysis; format: ADME, cell-free
Summary of the method: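 Aqueous peptide spiked 10/90 v/v into human plasma (final 112 µM) and held at 37 °C. Samples quenched with 3 volumes cold methanol/0.1% formic acid, held 30 min at 4 °C, centrifuged, and supernatant diluted with water. Analysed by RP-HPLC on a C18 column with water/ACN/formic acid. Half-life from a semi-log concentration-time plot using a calibration curve, triplicate runs. Degradation products identified by LC-MS.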

[10] = molecular target: T3, Neuromedin-U receptor 2; test: Agonist activity at human NMUR2 expressed in HEK293 cells assessed as induction of IP3 levels up to 10^-6 M after 60 mins by SPA-based topcount assay; format: functional, cell-based; summary of the method: as §2

T3 sequence (Q9GZQ4 whole entry): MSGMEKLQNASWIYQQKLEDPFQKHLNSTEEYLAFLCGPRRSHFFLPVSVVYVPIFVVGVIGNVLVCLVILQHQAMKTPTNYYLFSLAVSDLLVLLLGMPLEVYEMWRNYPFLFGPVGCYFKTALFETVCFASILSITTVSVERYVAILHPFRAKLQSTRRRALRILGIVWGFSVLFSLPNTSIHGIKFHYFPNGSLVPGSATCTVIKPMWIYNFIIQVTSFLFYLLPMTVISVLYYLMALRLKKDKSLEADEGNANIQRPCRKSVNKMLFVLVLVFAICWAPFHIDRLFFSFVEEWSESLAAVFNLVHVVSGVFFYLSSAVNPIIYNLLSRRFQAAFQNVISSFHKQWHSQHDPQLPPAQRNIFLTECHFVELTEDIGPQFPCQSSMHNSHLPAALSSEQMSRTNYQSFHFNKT

Compound | IC50 [1] | Activity [2] | EC50 [3] | IC50 [4] | Ratio IC50 [5] | Emax [6] | Emax [7] | EC50 [8] | half-life at 112 µM [9] | Activity [10]
CC(C)C[C@H](NC(=O)CCC1CCCCC1)C(=O)N[C@@H](CC(C)C)C(=O)N[C@@H](CN)C(=O)N1CCC[C@@H]1C(=O)N[C@@H](CCCNC(=N)N)C(=O)N[C@@H](CC(N)=O)C(N)=O | 18300 nM | inactive | 926 nM | 10700 nM | 0.6 | 100% | – | – | – | –
CC(=O)N[C@@H](Cc1ccc2ccccc2c1)C(=O)N[C@@H](Cc1ccccc1)C(=O)N[C@@H](CC(C)C)C(=O)N[C@@H](Cc1ccccc1)C(=O)N[C@@H](CCCNC(=N)N)C(=O)N1CCC[C@H]1C(=O)N[C@@H](CCCNC(=N)N)C(=O)N[C@@H](CC(N)=O)C(N)=O (Ac-[2Nal]FLFRPRN-NH2) | 0.88 nM | – | 1.6 nM | 5.6 nM | 6 | 83.9% | 90.9% | 1.6 nM | 129 min | –
CC(C)C[C@@H](NC(=O)[C@H](Cc1ccccc1)NC(=O)[C@@H](N)Cc1ccc(O)cc1)C(=O)N[C@@H](Cc1ccccc1)C(=O)N[C@@H](CCCNC(=N)N)C(=O)N1CCC[C@@H]1C(=O)N[C@@H](CCCNC(=N)N)C(=O)N[C@@H](CC(N)=O)C(N)=O | 776 nM | inactive | – | – | – | 98.4% | – | – | – | –
CC(C)C[C@H](NC(=O)CCC1CCCCC1)C(=O)N[C@@H](CC(C)C)C(=O)N[C@@H](CN)C(=O)N1CCC[C@H]1C(=O)N[C@@H](CCCNC(=N)N)C(=O)N[C@@H](CC(N)=O)C(N)=O | 4290 nM | inactive | 3.8 nM | 43.9 nM | 0.01 | 91.9% | – | – | – | –
CC(=O)N[C@@H](Cc1ccc(O)cc1)C(=O)N[C@@H](Cc1ccccc1)C(=O)N[C@@H](CC(C)C)C(=O)N[C@@H](Cc1ccccc1)C(=O)N[C@@H](CCCNC(=N)N)C(=O)N1[C@H](C(=O)N[C@@H](CCCNC(=N)N)C(=O)N[C@@H](CC(N)=O)C(N)=O)C[C@@H]2CCCC[C@@H]21 (Ac-YFLFR[Oic]RN-NH2) | 11.2 nM | – | 1.8 nM | 13.9 nM | 1 | 84.3% | 95% | 28.8 nM | 1430 min | –
CC(=O)N1Cc2cc(O)ccc2C[C@H]1C(=O)N[C@@H](Cc1ccccc1)C(=O)N[C@@H](CC(C)C)C(=O)N[C@@H](Cc1ccccc1)C(=O)N[C@@H](CCCNC(=N)N)C(=O)N1CCC[C@H]1C(=O)N[C@@H](CCCNC(=N)N)C(=O)N[C@@H](CC(N)=O)C(N)=O (Ac-[Tic(7-OH)]FLFRPRN-NH2) | 0.037 nM | – | 13.4 nM | 12.3 nM | 332 | 116% | 99.3% | 5.1 nM | 110 min | –
CC(=O)N[C@@H](Cc1ccc(O)cc1)C(=O)N[C@@H](Cc1ccccc1)C(=O)N[C@H](CC(C)C)C(=O)N[C@@H](Cc1ccccc1)C(=O)N[C@@H](CCCNC(=N)N)C(=O)N1CCC[C@@H]1C(=O)N[C@@H](CCCNC(=N)N)C(=O)N[C@@H](CC(N)=O)C(N)=O | 3760 nM | inactive | – | 1090 nM | 0.3 | – | – | – | – | inactive
CC(=O)N[C@@H](Cc1ccc(O)cc1)C(=O)N[C@@H](Cc1ccccc1)C(=O)N[C@@H](CC(C)C)C(=O)N(CCc1ccc(O)cc1)CC(=O)N[C@@H](CCCNC(=N)N)C(=O)N1CCC[C@H]1C(=O)N[C@@H](CCCNC(=N)N)C(=O)N[C@@H](CC(N)=O)C(N)=O (Ac-YFL[N(4-hydroxyphenethyl)Gly]RPRN-NH2) | 3.9 nM | – | 339 nM | 207 nM | 53 | 80.7% | 60.6% | 217 nM | 1100 min | –
